Calls of active or inactive are those of the source. How the calls were made is not given here.

Scavenger receptor class B member 1 (Mus musculus), sequence (Q61009 whole entry C384S): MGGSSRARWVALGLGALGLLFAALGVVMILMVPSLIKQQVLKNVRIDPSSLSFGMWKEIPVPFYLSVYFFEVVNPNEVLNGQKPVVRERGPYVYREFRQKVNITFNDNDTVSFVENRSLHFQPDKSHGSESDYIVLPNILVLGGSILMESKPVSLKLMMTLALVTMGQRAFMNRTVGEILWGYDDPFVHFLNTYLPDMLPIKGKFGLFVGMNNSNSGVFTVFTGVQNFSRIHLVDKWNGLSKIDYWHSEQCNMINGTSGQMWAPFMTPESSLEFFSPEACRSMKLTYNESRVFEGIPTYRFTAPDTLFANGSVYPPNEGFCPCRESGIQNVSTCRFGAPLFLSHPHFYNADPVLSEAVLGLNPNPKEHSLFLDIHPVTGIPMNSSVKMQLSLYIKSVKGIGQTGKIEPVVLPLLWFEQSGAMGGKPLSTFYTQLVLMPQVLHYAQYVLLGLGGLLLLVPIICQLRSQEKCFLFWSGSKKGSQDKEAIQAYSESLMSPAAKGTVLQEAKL

The target in the experiment is Scavenger receptor class B member 1 (Mus musculus) (UniProt Q61009). The experiment can be described thus: inhibitors of C384S mutant SR-BI HDL uptake, late-stage follow-up, mechanism study for SR-BI HDL uptake inhibitor project, C384S mutant cells, scintillation, powder samples (AID 588837). To be noted: CHO ldlA C384S mSR-BI, [3H]CE-HDL uptake, 2 h; at 1 µM; active compounds read low. The procedure, abridged:
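Test system: CHO cells lacking LDL receptor, overexpressing C384S mutant SR-BI; Buffer or medium: Ham's F12K medium with 0.5% fatty acid-free BSA; Compound: 0.5% DMSO with compound; Timing: 1 h pretreatment plus 2 h uptake at 37 °C; Signal: scintillation counting of cell-associated tritium label; Controls: 40-fold excess unlabeled HDL defining nonspecific background uptake.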
With `COc1ccc(-c2nnn(CC(=O)N(C3CCCCC3)C(C)C(=O)NC3CCCC3)n2)cc1OC` (stereo not given), the cholesterol uptake was 89.4%. In the case of `Cc1ccc2oc(-c3cccc(NC(=O)c4cc(-n5cnnc5)ccc4Cl)c3)nc2c1`, the cholesterol uptake is 84.4%. For `CCOC(=O)N1CCC(NC(=O)c2ccc3c(c2)N(Cc2ccc(F)cc2)CCS3)CC1` the value was 78.2%; for `O=C(Nc1ccc(Cl)cc1C(=O)c1ccc(Cl)cc1)c1cc(Br)ccc1NS(=O)(=O)c1ccc(Cl)cc1`, 121% (inactive). Consider `CCC(=O)N1CCc2cc(-c3csc(NC(=O)c4ccco4)n3)ccc21`, for which the cholesterol uptake is 88.3%.

The record behind these values is PubChem BioAssay AID588837 (Broad Institute, 2011).
